# Assays:
# Format in all cases: cell-based
# [1] = molecular target: Glutamate receptor 1 (Rattus norvegicus) (UniProt P19490); assay: Inhibition of rat GluA1 flip isoform expressed in Xenopus laevis oocytes assessed as inhibition of L-Glu-evoked currents at 100 nM under dark condition at -80 mV membrane potential by two electrode voltage-clamp assay
# Outline: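 TEVC on stage V–VI Xenopus laevis oocytes injected with GluA1 cRNA (13–46 nL) and recorded 1–3 days later at −80 mV and 23 °C. Bath solution (mM): 115 NaCl, 2 KCl, 5 HEPES, 1.8 BaCl₂, pH 7.6. Antagonist was co-applied with 300 µM L-glutamate in a dark room. Current was normalized to agonist alone; mean ± SEM, n = 3–16 oocytes.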
# [2] = molecular target: T1, Glutamate NMDA receptor; Grin1/Grin2a (Rattus norvegicus) (UniProt P35439+Q00959); assay: Inhibition of rat GluN1a/GluN2A expressed in Xenopus laevis oocytes assessed as inhibition of L-Glu and Gly-evoked currents at 100 nM under dark condition at -80 mV membrane potential by two electrode voltage-clamp assay
# Outline: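 Xenopus laevis oocytes (stage V–VI) were injected with GluN1 and GluN2A cRNA at a 1:10 ratio. Two-electrode voltage clamp was done 1–3 days post-injection at −80 mV and 23 °C in 115 NaCl/2 KCl/5 HEPES/1.8 BaCl₂ (mM), pH 7.6. Antagonist was co-applied with 100 µM L-glutamate plus 100 µM glycine in a dark room. Current was normalized to agonist-only; mean ± SEM, n = 3–16.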
# [3] = molecular target: T1, Glutamate NMDA receptor; Grin1/Grin2a (Rattus norvegicus); assay: Ratio of IC50 for inhibition of rat GluN1a/GluN2A expressed in Xenopus laevis oocytes under illumination with blue light at 470 nanometer condition to IC50 for inhibition of rat GluN1a/GluN2A expressed in Xenopus laevis oocytes under dark condition
# Outline: (§1)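 Oocytes injected with a 1:10 GluN1:GluN2A cRNA ratio and clamped at −80 mV by TEVC, 23 °C. Bath: 115 NaCl, 2 KCl, 5 HEPES, 1.8 BaCl2 (mM), pH 7.6. Antagonist co-applied with 100 µM L-Glu plus 100 µM glycine; response normalized to agonist alone. Dark runs done in a dark room. IC50 fitted with a Hill equation to pooled data from 3–10 oocytes.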
# [4] = molecular target: T2, Glutamate NMDA receptor; Grin1/Grin2a (Rattus norvegicus, UniProt P35439+Q00959); assay: Inhibition of rat GluN1a/GluN2A expressed in Xenopus laevis oocytes assessed as inhibition of L-Glu and Gly-evoked currents under dark condition at -80 mV membrane potential by two electrode voltage-clamp assay; outline: as §1
# [5] = molecular target: T3, Glutamate receptor 1 (Rattus norvegicus, UniProt P19490); assay: Inhibition of rat GluA1 flip isoform expressed in Xenopus laevis oocytes assessed as inhibition of L-Glu-evoked currents under dark condition at -80 mV membrane potential by two electrode voltage-clamp assay
# Outline: (§2)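 TEVC at −80 mV, 23 °C, on oocytes 1–3 days after cRNA injection. Bath: 115 NaCl, 2 KCl, 5 HEPES, 1.8 BaCl2 (mM), pH 7.6. Antagonist co-applied with 300 µM L-Glu; current normalized to agonist alone. Dark runs done in a dark room. IC50 from pooled data of 3–10 oocytes, fitted with a Hill equation. Single-concentration screens used 100 nM and 10 nM.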
# [6] = molecular target: T3, Glutamate receptor 1; assay: Inhibition of rat GluA1 flip isoform expressed in Xenopus laevis oocytes assessed as inhibition of L-Glu-evoked currents under illumination with blue light at 470 nanometer at -80 mV membrane potential by two electrode voltage-clamp assay; outline: as §2
# [7] = molecular target: T2, Glutamate NMDA receptor; Grin1/Grin2a; assay: Inhibition of rat GluN1a/GluN2A expressed in Xenopus laevis oocytes assessed as inhibition of L-Glu and Gly-evoked currents under illumination with blue light at 470 nanometer condition at -80 mV membrane potential by two electrode voltage-clamp assay; outline: as §1
# [8] = molecular target: T1, Glutamate NMDA receptor; Grin1/Grin2a (Rattus norvegicus); assay: Inhibition of rat GluN1a/GluN2A expressed in Xenopus laevis oocytes assessed as inhibition of L-Glu and Gly-evoked currents at 100 nM under illumination with blue light at 470 nanometer condition at -80 mV membrane potential by two electrode voltage-clamp assay; outline: as §1
# [9] = molecular target: Glutamate receptor 1 (Rattus norvegicus) (UniProt P19490); assay: Inhibition of rat GluA1 flip isoform expressed in Xenopus laevis oocytes assessed as inhibition of L-Glu-evoked currents at 100 nM under illumination with blue light at 470 nanometer at -80 mV membrane potential by two electrode voltage-clamp assay; outline: as §2
# Sequence of Glutamate receptor 1 (Rattus norvegicus) (P19490 whole entry, canonical isoform): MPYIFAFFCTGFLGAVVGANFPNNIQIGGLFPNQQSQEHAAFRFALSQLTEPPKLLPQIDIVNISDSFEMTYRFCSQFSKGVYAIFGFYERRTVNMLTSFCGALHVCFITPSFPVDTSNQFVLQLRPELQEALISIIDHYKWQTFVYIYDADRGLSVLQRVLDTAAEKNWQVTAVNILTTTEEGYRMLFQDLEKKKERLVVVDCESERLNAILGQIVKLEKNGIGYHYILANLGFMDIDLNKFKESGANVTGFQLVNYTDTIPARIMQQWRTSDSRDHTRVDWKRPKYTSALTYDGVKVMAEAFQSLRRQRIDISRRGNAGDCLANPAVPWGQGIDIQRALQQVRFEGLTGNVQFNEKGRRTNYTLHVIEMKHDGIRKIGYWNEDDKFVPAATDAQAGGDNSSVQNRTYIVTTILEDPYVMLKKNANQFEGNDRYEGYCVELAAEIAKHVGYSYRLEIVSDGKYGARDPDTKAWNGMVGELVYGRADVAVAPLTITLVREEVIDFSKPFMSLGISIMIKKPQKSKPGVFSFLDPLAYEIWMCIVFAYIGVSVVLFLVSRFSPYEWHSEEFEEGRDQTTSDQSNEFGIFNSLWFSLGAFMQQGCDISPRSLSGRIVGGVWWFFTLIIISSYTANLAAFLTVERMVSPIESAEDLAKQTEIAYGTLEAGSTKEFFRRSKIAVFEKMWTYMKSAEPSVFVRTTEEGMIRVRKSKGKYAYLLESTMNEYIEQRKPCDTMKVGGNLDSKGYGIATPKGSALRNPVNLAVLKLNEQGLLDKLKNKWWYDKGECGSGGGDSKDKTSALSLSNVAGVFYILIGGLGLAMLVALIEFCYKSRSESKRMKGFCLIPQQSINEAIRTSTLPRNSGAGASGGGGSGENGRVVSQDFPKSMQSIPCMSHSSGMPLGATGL
# T3 sequence (P19490 whole entry, canonical isoform): as above
Structure (SMILES),inhibition [1],further results
CCN(CC)c1ccc(/N=N/c2cccc(C(=O)N[C@@H](CC(N)=O)C(=O)NCCCCCCCCCNCCCNC(=O)[C@@H](N)CCCNC(=N)N)c2)cc1,20 to 50%,
CCN(CC)c1ccc(/N=N/c2ccc(C(=O)NCCCCCCCCCNCCCNC(=O)[C@@H](N)CCCNC(=N)N)cc2)cc1,20 to 50%,
CCN(CC)c1ccc(/N=N/c2cccc(C(=O)N[C@@H](CC(N)=O)C(=O)NCCCCNCCCCCCCCNC(=O)[C@@H](N)CCCNC(=N)N)c2)cc1,> 70%,
CN(C)c1ccc(/N=N/c2cccc(C(=O)N[C@@H](CC(N)=O)C(=O)NCCCCNCCCCCCCCNC(=O)[C@@H](N)CCCNC(=N)N)c2)cc1,> 70%,
CN(C)c1ccc(/N=N/c2ccc(C(=O)N[C@@H](CC(N)=O)C(=O)NCCCCCCCCCNCCCNC(=O)[C@@H](N)CCCNC(=N)N)cc2)cc1,20 to 50%,
N=C(N)NCCC[C@H](N)C(=O)NCCCCCCCCNCCCCNC(=O)[C@H](CC(N)=O)NC(=O)c1cccc(/N=N/c2ccccc2)c1,,inhibition [2]: 70 to 80%
CN(C)c1ccc(/N=N/c2cccc(C(=O)N[C@@H](CC(N)=O)C(=O)NCCCCCCCCCNCCCNC(=O)[C@@H](N)CCCNC(=N)N)c2)cc1,20 to 50%,
CN(C)c1ccc(/N=N/c2ccc(C(=O)N[C@@H](CC(N)=O)C(=O)NCCCCNCCCCCCCCNC(=O)[C@@H](N)CCCNC(=N)N)cc2)cc1,> 70%,
CCN(CC)c1ccc(/N=N/c2ccc(C(=O)N[C@@H](CC(N)=O)C(=O)NCCCCCCCCNCCCCNC(=O)[C@@H](N)CCCNC(=N)N)cc2)cc1,60%,Ratio IC50 [3]: 8; inhibition [2]: < 5%; IC50 [4]: 1100 nM; IC50 [5]: 8 nM; IC50 [6]: 61 nM; IC50 [7]: 1200 nM; inhibition [8]: < 5%; inhibition [9]: 20%
CCN(CC)c1ccc(/N=N/c2cccc(C(=O)NCCCCCCCCCNCCCNC(=O)[C@@H](N)CCCNC(=N)N)c2)cc1,20 to 50%,
CN(C)c1ccc(/N=N/c2ccc(C(=O)NCCCCCCCCCNCCCNC(=O)[C@@H](N)CCCNC(=N)N)cc2)cc1,20 to 50%,
CN(C)c1ccc(/N=N/c2cccc(C(=O)NCCCCCCCCCNCCCNC(=O)[C@@H](N)CCCNC(=N)N)c2)cc1,20 to 50%,
N=C(N)NCCC[C@H](N)C(=O)NCCCNCCCCCCCCCNC(=O)c1cccc(/N=N/c2ccccc2)c1,,inhibition [2]: 70 to 80%
N=C(N)NCCC[C@H](N)C(=O)NCCCCCCCCNCCCCNC(=O)[C@H](CC(N)=O)NC(=O)c1ccc(/N=N/c2ccccc2)cc1,,inhibition [2]: 70 to 80%
CCN(CC)c1ccc(/N=N/c2ccc(C(=O)N[C@@H](CC(N)=O)C(=O)NCCCCCCCCCNCCCNC(=O)[C@@H](N)CCCNC(=N)N)cc2)cc1,20 to 50%,

# — ChEMBL document CHEMBL4196152, “Controlling Ca2+ Permeable α-Amino-3-hydroxy-5-methyl-4-isoxazolepropionic Acid (AMPA) Receptors with Photochromic Ion Channel Blockers” (J Med Chem, 2018)
